Assay outcomes (PubChem)
PREPL inhibitor: human PREPL enzyme inhibition; inhibition, % at 5.96 µM; recombinant PREPL, fluorescence polarization activity-based probe; Q4J6C6; 0.68% of 320,000 active; in the data active = inhibition above about 43%;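 note: 0% = enzyme with DMSO and 100% = wells lacking enzyme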
ALR inh: inhibitors of human sulfhydryl oxidase ALR. inhibition, % (concentration not given with the values). 3.8% of 290,000 active. AID 485317. P55789. purified ALR, DTT oxidation, H2O2 HRP-luminol luminescence;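 active = mean replicate inhibition above about 79%, with every replicate also reaching it, limit read from the data; inconclusive = only one of the two criteria met; inactive = mean below limit and not every replicate reaching it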
RBBP9 inh: blocks human serine hydrolase RBBP9; O75884; recombinant RBBP9, FP-Rh probe fluorescence polarization; inhibition, % at 7.94 µM; 0.2% of 220,000 active; AID 1515;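 active = inhibition above the campaign mean of all tested compounds plus 3 SD, cut at about 14% in these data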;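 note: plate controls were DMSO wells with RBBP9 for no effect and wells lacking RBBP9 protein for full effect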
Target sequence (O75884 whole entry, looked up): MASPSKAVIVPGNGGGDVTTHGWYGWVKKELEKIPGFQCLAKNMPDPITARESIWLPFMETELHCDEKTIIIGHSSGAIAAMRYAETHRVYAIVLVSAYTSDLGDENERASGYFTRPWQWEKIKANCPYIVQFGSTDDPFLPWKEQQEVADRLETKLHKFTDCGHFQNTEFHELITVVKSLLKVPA
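system = RBBP9 protein | input = RBBP9 at 2.5 µM in dispensed solution, before mixing | measured by = fluorescence polarization (mP), excitation 525 nm, emission 598 nm | incubation = enzyme-compound preincubation 30 min, then probe labeling 45 min, 25 °C | buffer or medium = Tris-NaCl-Pluronic buffer, pH 8.0 | compound = single dose 7.94 µM | also added = FP-Rh probe, 375 nM dispensing solution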
Rin1-Abl PPI inh: human Rin1-Abl interaction inhibition; P00519+Q13671; TR-FRET Rin1/Abl binding, biochemical; inhibition, % at 7.35 µM; 0.4% of 360,000 active; in the data active = inhibition above about 5%, passing the limit was not always enough
UBC9 SUMO inh: blocks human SUMOylation mediated by UBC9; HTRF SUMOylation assay, SAE1/SAE2 + UBC9, in vitro; inhibition, % at 35 µM; 0.36% of 290,000 active; in the data active = inhibition above about 50%, passing the limit was not always enough; inconclusive = no clear call, values can overlap the other calls
Target sequence (P63279 whole entry, looked up): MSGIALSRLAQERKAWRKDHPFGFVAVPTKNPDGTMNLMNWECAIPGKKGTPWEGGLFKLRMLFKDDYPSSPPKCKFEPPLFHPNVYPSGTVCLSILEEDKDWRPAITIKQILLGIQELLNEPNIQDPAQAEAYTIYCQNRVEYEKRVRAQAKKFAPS
UBC13 polyUb: blocks human UBC13 polyubiquitin chain formation; inhibition, % at 20 µM; P61088; 0.47% of 330,000 active; TR-FRET; AID 485273; in the data active = inhibition above about 45%, passing the limit was not always enough; inconclusive = no clear call, values can overlap the other calls
Casp3 counter: caspase-3 inhibition (UBC13 counter-screen); shares compounds with UBC13 polyUb; Recombinant caspase-3, Caspase-Glo 3/7 luminescence, 60 min; inhibition, % at 20 µM; 4% of 1,400 active;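 active = mean inhibition across replicates above about 26%, limit read from the data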;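 note: plate controls were DMSO with caspase-3 for no effect and DMSO wells lacking enzyme for full effect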
Target sequence (P42574 whole entry, looked up): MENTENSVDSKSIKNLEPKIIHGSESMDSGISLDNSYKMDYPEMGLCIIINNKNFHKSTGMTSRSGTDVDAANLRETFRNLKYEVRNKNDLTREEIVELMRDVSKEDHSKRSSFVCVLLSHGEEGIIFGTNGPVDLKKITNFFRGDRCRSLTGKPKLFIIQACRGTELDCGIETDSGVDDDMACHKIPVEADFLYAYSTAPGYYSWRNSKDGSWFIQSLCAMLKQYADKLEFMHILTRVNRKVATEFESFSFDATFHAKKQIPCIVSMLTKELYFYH
UBC13 conf: human UBC13 polyubiquitin inhibition, confirmed. UBC13 polyubiquitination, TR-FRET, biochemical. 68% of 1,400 active. inhibition, % at 10 µM. shares compounds with UBC13 polyUb. AID 488859; in the data active = inhibition above about 45%; inconclusive = no clear call, values can overlap the other calls
Numbers without * were called inactive; i = inactive; ? = inconclusive; nt = no result given. Rows were chosen to be rich in hits. Some 4.3% of all compounds tested hit in one or more screens of this group.

SMILES	PREPL inhibitor	ALR inh	RBBP9 inh	Rin1-Abl PPI inh	UBC9 SUMO inh	UBC13 polyUb	Casp3 counter	UBC13 conf
CC(C)S(=O)(=O)C1=NSC2=NC(=O)/C(=C\c3ccc(-c4ccccc4)o3)C(=N)N21	3.5	34.7	-18.3	0.4	24.0	nt	nt	nt
Cc1ccc(OCCCC(=O)Nc2ccc(S(=O)(=O)N3CCOCC3)cc2)cc1	4.1	-5.1	nt	2.9	nt	56.0*	-2.6	37.0
Cc1cccc(CNC(=O)c2sc(=O)n(Cc3ccc(S(C)(=O)=O)cc3)c2C)c1	nt	nt	nt	6.5	nt	nt	nt	nt
CCOC(=O)c1sc2nc(C3CC3)cc(-c3ccc(F)cc3)c2c1N	-9.6	54.4	-5.9	-0.5	36.3	29.4	nt	nt
Cc1cc(C)n(/N=C/c2cc([N+](=O)[O-])ccc2O)c(=O)c1	8.9	1.7	-5.8	0.7	7.1	-2.5	nt	nt
N#Cc1sc2nc(-c3cccs3)cc(-c3ccc(F)cc3)c2c1N	14.0	-25.0	-3.7	2.0	16.2	58.6*	-2.0	34.4
COc1ccccc1NC(=O)C(=O)Nc1ccccn1	5.5	-6.3	-0.7	-1.1	26.2	2.2	nt	nt
Cc1ccccc1C(=O)N1CCN(c2ccc(NC(=S)NC(=O)c3cccs3)cc2)CC1	22.9	1.3	-14.4	-0.1	15.5	86.5*	1.7	85.3*
CC1CCN(c2c(NCc3ccc(C(=O)N4CCN(C5CCCCC5)CC4)cc3)c(=O)c2=O)CC1	12.7	-18.9	0.4	-2.9	-0.4	68.6*	-1.3	57.9*
CCCCCCCCCCCCCCCC(O)C(N)CO (centres undefined)	7.0	-2.6	-2.4	-3.6	7.5	111.1*	2.3	101.0*
CCn1cc(SCC(=O)N2CCOCC2)c2ccccc21	8.0	3.7	-5.7	0.1	-3.0	-0.5	nt	nt
Cn1c(-c2ccco2)n[nH]c1=S	1.6	16.9	-6.5	-4.9	-5.4	-11.7	nt	nt
CCn1c(=O)cc(SCC(=O)N2CCN(Cc3ccc4c(c3)OCO4)CC2)c2ccccc21	-7.0	-4.3	-5.6	-94.7	27.5	61.3*	-2.3	?
Cc1ccc(C(=O)Nc2ccc(Nc3ccccc3)cc2)cc1C	27.9	16.4	nt	1.4	nt	-3.3	nt	nt
Cn1c(=O)cc(SCC(=O)N2CCN(C3CCCCC3)CC2)c2ccccc21	1.8	0.1	nt	-23.8	nt	66.2*	-1.9	?
CN1CCC(N(C)C(=O)/C=C/c2cn(-c3ccccc3)nc2-c2cccs2)CC1	-29.5	-35.3	-9.0	-3.5	37.8	45.7*	-0.4	44.0
CN(C)CCCN(C(=O)c1ccc(S(=O)(=O)N(C)C2CCCCC2)cc1)c1nc2ccc(F)cc2s1	27.7	-4.8	nt	1.3	5.2	27.4	nt	nt
CCOC(=O)c1cc(S(=O)(=O)N2CCC(C)CC2)cn1C	-7.8	5.0	nt	-4.6	nt	-0.6	nt	nt
CCCCCCCN1C/C=C\C(c2ccc(OC)cc2)N(Cc2ccc(F)cc2)C(=O)[C@H]1Cc1ccccc1 (some centres undefined)	-1.4	4.4	nt	2.4	-4.3	-12.6	nt	nt
Cc1cc(C)nc(-n2nc(C)c(Br)c2Nc2ccc(Br)cc2)n1	6.1	-3.0	-4.5	-1.6	12.9	2.3	nt	nt
C/C(=N/NC(=O)Cc1ccccc1)c1ccc(C)s1	9.7	4.0	-9.3	0.3	-2.7	-7.1	nt	nt
O=C(Cc1ccc(-n2c(=O)[nH]c3ccsc3c2=O)cc1)N1CCN(c2ccc(Cl)cc2)CC1	5.1	-4.3	-10.7	-1.0	-7.1	16.5	nt	nt
O=C(OCc1cccc([N+](=O)[O-])c1)c1cccnc1Cl	8.4	3.2	nt	0.7	-1.2	49.8*	30.7*	66.7*
CC(C)(C)c1ccc2c(c1)C(=O)c1ccccc1C2=O	17.2	11.0	-4.3	0.1	-17.9	53.8*	95.6*	19.3
NC[C@H](O)c1ccc(O)c(O)c1	-6.9	65.1	nt	5.7	nt	6.3	nt	nt
SMILES	PREPL inhibitor	ALR inh	RBBP9 inh	Rin1-Abl PPI inh	UBC9 SUMO inh	UBC13 polyUb	Casp3 counter	UBC13 conf
CCN1CCN(Cc2ccc(NC(=O)c3ccc(C)c(NC(=O)c4c[nH]c5cc(C(F)(F)F)ccc5c4=O)c3)cc2C(F)(F)F)CC1	-16.1	-5.3	nt	-3.3	-14.0	107.5*	-4.6	100.0*
Cc1ccc(-c2csc(NC(=O)C[n+]3cc(-c4ccc(C)cc4)n4c3CCC4)n2)cc1	-26.8	-3.5	-7.2	-3.8	15.9	59.7*	0.8	69.8*
COC(=O)c1ccc(CNC(=O)COC(=O)c2cc(Cl)ccc2O)cc1	-7.5	nt	nt	1.5	nt	51.8*	-4.7	44.4
CN(C)c1ccc(C(CNS(=O)(=O)c2ccc(F)c(F)c2)c2c[nH]c3ccccc23)cc1 (centres undefined)	16.4	-1.5	-5.4	5.9	-13.0	6.8	nt	nt
CCOc1cccc2sc(N(CCCN(C)C)C(=O)c3ccc(S(=O)(=O)N4CCc5ccccc5C4)cc3)nc12	5.4	-4.7	nt	-0.4	17.4	90.8*	-0.9	110.5*
C#CCOc1c(Cl)cc(/C=C2/C(=O)ON=C2C)cc1OC	0.9	32.7	nt	1.2	-7.8	-0.6	nt	nt
CCOC(=O)c1sc2nc(C3CC3)cc(-c3ccc(OC)cc3)c2c1N	19.1	0.2	-4.6	-1.4	33.4	48.3*	-3.1	?
CN(C)CCCN(C(=O)c1ccc(C(=O)c2ccccc2)cc1)c1nc2cc3c(cc2s1)OCO3	19.8	-5.1	nt	-0.4	11.3	72.1*	4.5	106.1*
CCCCCCSc1cc(-c2nc3cc(C)ccn3c2NC2CCCCC2)ccc1OC	6.9	nt	nt	2.2	nt	50.8*	-1.4	29.8
CCN1CCN(C(=O)CSc2cc(=O)n(CC)c3ccccc23)CC1	-1.1	nt	2.6	-34.7	6.7	46.6*	-2.2	?
CC(C)CC(C(=O)NC(C)(C)C)N(Cc1ccccc1Cl)C(=O)c1snc(C(N)=O)c1N (centres undefined)	nt	-4.0	nt	-0.9	11.9	71.0*	4.1	93.1*
O=C(O)COc1ccccc1/C=C1\SC(=S)N(NC(=O)c2ccccc2O)C1=O	-6.0	62.9	nt	0.1	nt	-11.1	nt	nt
CCN(c1ccc(NC(=O)COC(=O)c2cc3ccccc3oc2=O)cc1)C(C)C	16.9	nt	-12.0	0.3	-13.9	-0.4	nt	nt
Cc1ccc(NC(=S)NNC(=O)c2nnn(-c3ccccc3)c2C)cc1	-3.3	18.9	-8.8	0.3	-72.6	45.0*	3.2	48.2*
COc1cc(C(=O)Nc2ccc(S(=O)(=O)N(C)c3ccccc3)cc2)cc(OC)c1OC	5.0	-5.8	-21.5	-4.1	-1.3	4.9	nt	nt
CCN(CC(=O)Nc1c(F)cccc1F)C(=O)CCOc1ccccc1	8.0	-1.8	nt	-1.2	nt	54.6*	2.4	-3.9
